Key:
Settings in all cases: stereoisomer not certain
OR10R2 (Homo sapiens) = molecular target: T1, OR10R2 (Homo sapiens) (UniProt Q8NGX6)
T1 sequence (whole entry): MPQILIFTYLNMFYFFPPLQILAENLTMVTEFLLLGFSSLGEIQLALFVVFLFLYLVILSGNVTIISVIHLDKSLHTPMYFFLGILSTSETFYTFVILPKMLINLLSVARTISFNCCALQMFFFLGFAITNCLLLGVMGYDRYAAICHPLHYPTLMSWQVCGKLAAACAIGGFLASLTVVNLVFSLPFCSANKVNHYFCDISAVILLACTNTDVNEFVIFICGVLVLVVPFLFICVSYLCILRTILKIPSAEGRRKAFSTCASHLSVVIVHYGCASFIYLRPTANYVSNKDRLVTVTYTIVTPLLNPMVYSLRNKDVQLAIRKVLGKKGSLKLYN
Procedure, shortened: (§1)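 Each entry records the cell line, G-protein, co-transfected protein and tags used. Methods varied with the source, often transient luciferase assays in mammalian cell lines. A receptor–molecule pair is called responsive (active) if the original authors judged its signal statistically different from baseline and non-responsive (inactive) otherwise.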

OR10S1 (Homo sapiens) = molecular target: T2, OR10S1 (Homo sapiens) (UniProt Q8NGN2)
T2 sequence (whole entry): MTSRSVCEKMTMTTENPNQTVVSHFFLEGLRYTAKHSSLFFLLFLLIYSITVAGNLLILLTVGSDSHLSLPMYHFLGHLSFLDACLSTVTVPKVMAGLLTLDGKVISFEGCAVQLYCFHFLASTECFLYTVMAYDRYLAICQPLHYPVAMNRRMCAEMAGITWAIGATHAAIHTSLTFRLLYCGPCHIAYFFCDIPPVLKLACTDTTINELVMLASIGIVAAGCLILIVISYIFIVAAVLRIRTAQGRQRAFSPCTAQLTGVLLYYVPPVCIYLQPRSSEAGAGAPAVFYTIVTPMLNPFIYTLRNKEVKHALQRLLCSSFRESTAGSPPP
Procedure, shortened: as §1

OR10T2 (Homo sapiens) = molecular target: T3, OR10T2 (Homo sapiens) (UniProt Q8NGX3)
T3 sequence (whole entry): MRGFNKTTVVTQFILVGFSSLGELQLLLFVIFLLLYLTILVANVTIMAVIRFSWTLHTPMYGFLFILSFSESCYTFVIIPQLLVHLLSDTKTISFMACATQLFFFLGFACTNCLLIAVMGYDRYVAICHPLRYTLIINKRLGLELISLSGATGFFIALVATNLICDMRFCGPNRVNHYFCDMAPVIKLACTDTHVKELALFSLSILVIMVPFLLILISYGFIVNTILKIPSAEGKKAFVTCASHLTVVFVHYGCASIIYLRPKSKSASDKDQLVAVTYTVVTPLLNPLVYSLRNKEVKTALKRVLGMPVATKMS
Procedure, shortened: as §1

OR10V1 (Homo sapiens) = molecular target: T4, OR10V1 (Homo sapiens) (UniProt Q8NGI7)
T4 sequence (whole entry): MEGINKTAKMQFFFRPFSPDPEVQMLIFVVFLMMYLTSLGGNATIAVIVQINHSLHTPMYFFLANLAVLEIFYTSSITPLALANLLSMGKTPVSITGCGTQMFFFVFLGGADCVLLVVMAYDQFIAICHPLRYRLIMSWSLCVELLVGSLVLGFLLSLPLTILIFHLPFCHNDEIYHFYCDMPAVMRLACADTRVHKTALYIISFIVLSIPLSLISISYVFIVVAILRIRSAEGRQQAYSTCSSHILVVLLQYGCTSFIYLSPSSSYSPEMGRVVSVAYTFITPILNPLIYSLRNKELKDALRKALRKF
Procedure, shortened: as §1

OR10W1 (Homo sapiens) = molecular target: T5, OR10W1 (Homo sapiens) (UniProt Q8NGF6)
T5 sequence (whole entry): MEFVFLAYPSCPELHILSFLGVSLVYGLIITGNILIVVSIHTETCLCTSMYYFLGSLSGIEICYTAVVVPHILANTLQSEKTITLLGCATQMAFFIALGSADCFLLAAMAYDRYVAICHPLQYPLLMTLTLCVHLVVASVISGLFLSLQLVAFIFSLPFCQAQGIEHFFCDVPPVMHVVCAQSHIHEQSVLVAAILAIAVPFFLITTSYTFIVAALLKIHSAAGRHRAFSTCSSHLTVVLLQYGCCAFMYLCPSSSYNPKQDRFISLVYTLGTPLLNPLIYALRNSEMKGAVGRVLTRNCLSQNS
Procedure, shortened: as §1

OR10X1 (Homo sapiens) = molecular target: T6, OR10X1 (Homo sapiens) (UniProt Q8NGY0)
T6 sequence (whole entry): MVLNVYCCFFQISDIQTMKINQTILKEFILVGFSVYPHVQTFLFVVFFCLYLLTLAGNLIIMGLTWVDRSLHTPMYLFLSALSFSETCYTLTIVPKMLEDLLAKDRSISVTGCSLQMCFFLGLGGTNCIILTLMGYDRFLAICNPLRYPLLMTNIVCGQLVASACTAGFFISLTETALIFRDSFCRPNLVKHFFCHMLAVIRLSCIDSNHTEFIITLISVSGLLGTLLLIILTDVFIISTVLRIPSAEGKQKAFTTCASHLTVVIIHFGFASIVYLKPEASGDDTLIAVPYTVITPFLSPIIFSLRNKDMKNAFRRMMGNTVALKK
Procedure, shortened: as §1

OR10Z1 (Homo sapiens) = molecular target: T7, OR10Z1 (Homo sapiens) (UniProt Q8NGY1)
T7 sequence (whole entry): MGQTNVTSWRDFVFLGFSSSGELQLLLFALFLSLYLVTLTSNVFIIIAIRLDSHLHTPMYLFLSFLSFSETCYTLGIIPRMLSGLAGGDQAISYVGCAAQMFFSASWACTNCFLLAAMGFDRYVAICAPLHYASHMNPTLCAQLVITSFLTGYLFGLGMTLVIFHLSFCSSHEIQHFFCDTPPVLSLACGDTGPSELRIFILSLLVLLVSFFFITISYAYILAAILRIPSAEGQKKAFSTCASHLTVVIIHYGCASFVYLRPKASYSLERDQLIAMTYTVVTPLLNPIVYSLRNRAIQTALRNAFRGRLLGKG
Procedure, shortened: as §1

OR11A1 (Homo sapiens) = molecular target: T8, OR11A1 (Homo sapiens) (UniProt Q9GZK7)
T8 sequence (whole entry): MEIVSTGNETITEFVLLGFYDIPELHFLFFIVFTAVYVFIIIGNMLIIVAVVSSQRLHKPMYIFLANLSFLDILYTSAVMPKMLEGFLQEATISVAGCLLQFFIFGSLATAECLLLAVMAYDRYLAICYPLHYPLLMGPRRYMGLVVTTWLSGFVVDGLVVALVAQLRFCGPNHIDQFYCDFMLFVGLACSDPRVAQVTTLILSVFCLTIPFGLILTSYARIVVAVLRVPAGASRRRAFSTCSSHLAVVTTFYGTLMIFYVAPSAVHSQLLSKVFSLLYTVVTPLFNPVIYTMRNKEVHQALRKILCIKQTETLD
Procedure, shortened: as §1

OR11G2 (Homo sapiens) = molecular target: T9, OR11G2 (Homo sapiens) (UniProt Q8NGC1)
T9 sequence (whole entry): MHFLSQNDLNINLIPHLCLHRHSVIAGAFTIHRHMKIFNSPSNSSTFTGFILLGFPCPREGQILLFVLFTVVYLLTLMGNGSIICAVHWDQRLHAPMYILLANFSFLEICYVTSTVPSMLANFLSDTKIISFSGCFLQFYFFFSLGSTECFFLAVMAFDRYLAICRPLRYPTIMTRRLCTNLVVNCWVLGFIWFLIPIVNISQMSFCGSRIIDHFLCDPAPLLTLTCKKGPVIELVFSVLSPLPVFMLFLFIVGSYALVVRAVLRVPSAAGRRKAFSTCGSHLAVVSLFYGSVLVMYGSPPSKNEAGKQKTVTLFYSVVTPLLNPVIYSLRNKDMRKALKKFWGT
Procedure, shortened: as §1

OR11H1 (Homo sapiens) = molecular target: T10, OR11H1 (Homo sapiens) (UniProt Q8NG94)
T10 sequence (whole entry): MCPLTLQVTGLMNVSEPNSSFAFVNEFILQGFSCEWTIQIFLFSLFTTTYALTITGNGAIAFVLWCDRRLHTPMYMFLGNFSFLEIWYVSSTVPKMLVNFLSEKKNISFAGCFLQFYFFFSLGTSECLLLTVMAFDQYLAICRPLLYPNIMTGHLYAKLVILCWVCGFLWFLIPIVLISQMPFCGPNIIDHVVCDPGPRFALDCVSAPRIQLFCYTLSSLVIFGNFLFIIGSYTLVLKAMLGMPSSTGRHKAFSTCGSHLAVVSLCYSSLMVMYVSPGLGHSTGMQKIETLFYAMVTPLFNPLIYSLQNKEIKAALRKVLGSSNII
Procedure, shortened: as §1

Measured: odorant receptor agonist call

CC1=C(O)C(=O)C(C)O1 (stereo not given)
inactive: all assays above

CCCCCC(S)C(C)CO (stereo not given)
inactive: all assays above

CCCCCCCCCCCCCCCCCC(=O)[O-].[H+]
inactive: OR10S1 (Homo sapiens)

CC(=O)c1c(C)c([N+](=O)[O-])c(C(C)(C)C)c([N+](=O)[O-])c1C
inactive: all assays above

Cc1cnc(C)c(C)n1
inactive: all assays above

CC1=NC(C)C(C)S1 (stereo not given)
inactive: all assays above

CCC(O)CC
inactive: OR10S1 (Homo sapiens)

CCCC(S)CCOC(C)=O (stereo not given)
inactive: all assays above

CCCCCCCCCCCC(=O)OC
inactive: OR10S1 (Homo sapiens)

CC1=C(O)C(=O)OC1C (stereo not given)
inactive: all assays above

CCCCCCCC(=O)OC
inactive: OR10S1 (Homo sapiens)

O=c1ccc2ccccc2o1
inactive: OR10S1 (Homo sapiens)

CCCC(=O)CC
inactive: OR10S1 (Homo sapiens)

CC1CCCCCCCCCCCCC(=O)C1 (stereo not given)
inactive: all assays above

CC(O)C(=O)[O-].[H+] (stereo not given)
inactive: OR10S1 (Homo sapiens)

CCC1OC(=O)C(O)=C1C (stereo not given)
inactive: all assays above

CCCCCCC=CCCC=O
inactive: all assays above

CC(CO)CS (stereo not given)
inactive: all assays above

CCC1OC(C)=C(O)C1=O (stereo not given)
inactive: all assays above

CCC(S)C(C)CO (stereo not given)
inactive: all assays above

CC(C)=CCCC(C)=CCO
active: OR10S1 (Homo sapiens)

CCCCC(S)C(C)CO (stereo not given)
inactive: all assays above

CCCCCC(=O)C(C)C(C)=O (stereo not given)
inactive: all assays above

CCCCCCCCCCCCCCC(=O)O
inactive: OR10S1 (Homo sapiens)

CCCCOCC(C)O (stereo not given)
inactive: OR10S1 (Homo sapiens)

Source: the M2OR odorant receptor database
